Reference: ChEMBL document CHEMBL4152188, “Design, synthesis and biological evaluation of C(4) substituted monobactams as antibacterial agents against multidrug-resistant Gram-negative bacteria” (Eur J Med Chem, 2018)
In brackets after ≈: the same amount, converted by molar mass.

Tests used:
Type in all cases: functional
Escherichia coli [1] = assay: Antibacterial activity against extended-spectrum beta-lactamase producing Escherichia coli isolate 208687 after 18 hrs in presence of BPL by CLSI broth microdilution method; conditions: isolate 208687, 18 h
Outline: (§1)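 CLSI broth microdilution against clinical isolates (ESBL E. coli, KPC-2 MDR K. pneumoniae, IMP-4 MDR P. aeruginosa; five per species). Iron limitation: Mueller-Hinton broth supplemented with 16 mg/liter 2,2'-bipyridyl to complex iron and induce iron uptake systems. Read-out: MIC.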

Escherichia coli [2] = assay: Antibacterial activity against extended-spectrum beta-lactamase producing Escherichia coli isolate 106342 after 18 hrs by CLSI broth microdilution method; conditions: isolate 106342, 18 h
Escherichia coli [3] = assay: Antibacterial activity against extended-spectrum beta-lactamase producing Escherichia coli isolate 212648 after 18 hrs in presence of BPL by CLSI broth microdilution method; conditions: isolate 212648, 18 h; outline: as §1
Pseudomonas aeruginosa [4] = assay: Selectivity index, ratio of MIC for against IMP-4 producing Pseudomonas aeruginosa isolate 209321 to MIC for against IMP-4 producing Pseudomonas aeruginosa isolate 209321 in presence of BPL
Escherichia coli [5] = assay: Selectivity index, ratio of MIC for against Escherichia coli isolate 210737 to MIC for Escherichia coli isolate 210737 in presence of BPL
Klebsiella pneumoniae [6] = assay: Antibacterial activity against KPC-2 producing Klebsiella pneumoniae isolate 212229 after 18 hrs in presence of BPL by CLSI broth microdilution method; conditions: isolate 212229, 18 h; outline: as §1
Klebsiella pneumoniae [7] = assay: Selectivity index, ratio of MIC for against KPC-2 producing Klebsiella pneumoniae isolate 212423 to MIC for against KPC-2 producing Klebsiella pneumoniae isolate 212423 in presence of BPL
Pseudomonas aeruginosa [8] = assay: Selectivity index, ratio of MIC for against IMP-4 producing Pseudomonas aeruginosa isolate 212886 to MIC for against IMP-4 producing Pseudomonas aeruginosa isolate 212886 in presence of BPL
Klebsiella pneumoniae [9] = assay: Selectivity index, ratio of MIC for against KPC-2 producing Klebsiella pneumoniae isolate 209735 to MIC for against KPC-2 producing Klebsiella pneumoniae isolate 209735 in presence of BPL
Escherichia coli [10] = assay: Antibacterial activity against extended-spectrum beta-lactamase producing Escherichia coli isolate 208687 after 18 hrs by CLSI broth microdilution method; conditions: isolate 208687, 18 h
Klebsiella pneumoniae [11] = assay: Antibacterial activity against KPC-2 producing Klebsiella pneumoniae isolate 212232 after 18 hrs in presence of BPL by CLSI broth microdilution method; conditions: isolate 212232, 18 h; outline: as §1
Escherichia coli [12] = assay: Antibacterial activity against Escherichia coli isolate 210737 after 18 hrs in presence of BPL by CLSI broth microdilution method; conditions: isolate 210737, 18 h; outline: as §1
Pseudomonas aeruginosa [13] = assay: Antibacterial activity against IMP-4 producing Pseudomonas aeruginosa isolate 208247 after 18 hrs by CLSI broth microdilution method; conditions: isolate 208247, 18 h
Pseudomonas aeruginosa [14] = assay: Antibacterial activity against IMP-4 producing Pseudomonas aeruginosa isolate 212886 after 18 hrs in presence of BPL by CLSI broth microdilution method; conditions: isolate 212886, 18 h; outline: as §1
Pseudomonas aeruginosa [15] = assay: Selectivity index, ratio of MIC for against IMP-4 producing Pseudomonas aeruginosa isolate 208247 to MIC for against IMP-4 producing Pseudomonas aeruginosa isolate 208247 in presence of BPL
Escherichia coli [16] = assay: Antibacterial activity against extended-spectrum beta-lactamase producing Escherichia coli isolate 209285 after 18 hrs by CLSI broth microdilution method; conditions: isolate 209285, 18 h
Pseudomonas aeruginosa [17] = assay: Antibacterial activity against IMP-4 producing Pseudomonas aeruginosa isolate 209471 after 18 hrs in presence of BPL by CLSI broth microdilution method; conditions: isolate 209471, 18 h; outline: as §1
Escherichia coli [18] = assay: Antibacterial activity against extended-spectrum beta-lactamase producing Escherichia coli isolate 212648 after 18 hrs by CLSI broth microdilution method; conditions: isolate 212648, 18 h
Pseudomonas aeruginosa [19] = assay: Antibacterial activity against IMP-4 producing Pseudomonas aeruginosa isolate 208247 after 18 hrs in presence of BPL by CLSI broth microdilution method; conditions: isolate 208247, 18 h; outline: as §1
Pseudomonas aeruginosa [20] = assay: Antibacterial activity against IMP-4 producing Pseudomonas aeruginosa isolate 209321 after 18 hrs by CLSI broth microdilution method; conditions: isolate 209321, 18 h
Escherichia coli [21] = assay: Antibacterial activity against extended-spectrum beta-lactamase producing Escherichia coli isolate 209285 after 18 hrs in presence of BPL by CLSI broth microdilution method; conditions: isolate 209285, 18 h; outline: as §1
Klebsiella pneumoniae [22] = assay: Selectivity index, ratio of MIC for against KPC-2 producing Klebsiella pneumoniae isolate 212232 to MIC for against KPC-2 producing Klebsiella pneumoniae isolate 212232 in presence of BPL
Escherichia coli [23] = assay: Antibacterial activity against extended-spectrum beta-lactamase producing Escherichia coli isolate 106342 after 18 hrs in presence of BPL by CLSI broth microdilution method; conditions: isolate 106342, 18 h; outline: as §1
Escherichia coli [24] = assay: Antibacterial activity against Escherichia coli isolate 210737 after 18 hrs by CLSI broth microdilution method; conditions: isolate 210737, 18 h
Klebsiella pneumoniae [25] = assay: Antibacterial activity against KPC-2 producing Klebsiella pneumoniae isolate 209632 after 18 hrs in presence of BPL by CLSI broth microdilution method; conditions: isolate 209632, 18 h; outline: as §1
Klebsiella pneumoniae [26] = assay: Antibacterial activity against KPC-2 producing Klebsiella pneumoniae isolate 212423 after 18 hrs in presence of BPL by CLSI broth microdilution method; conditions: isolate 212423, 18 h; outline: as §1
Klebsiella pneumoniae [27] = assay: Antibacterial activity against KPC-2 producing Klebsiella pneumoniae isolate 209632 after 18 hrs by CLSI broth microdilution method; conditions: isolate 209632, 18 h
Pseudomonas aeruginosa [28] = assay: Antibacterial activity against IMP-4 producing Pseudomonas aeruginosa isolate 207272 after 18 hrs by CLSI broth microdilution method; conditions: isolate 207272, 18 h
Klebsiella pneumoniae [29] = assay: Antibacterial activity against KPC-2 producing Klebsiella pneumoniae isolate 212232 after 18 hrs by CLSI broth microdilution method; conditions: isolate 212232, 18 h
Pseudomonas aeruginosa [30] = assay: Antibacterial activity against IMP-4 producing Pseudomonas aeruginosa isolate 209321 after 18 hrs in presence of BPL by CLSI broth microdilution method; conditions: isolate 209321, 18 h; outline: as §1
Escherichia coli [31] = assay: Selectivity index, ratio of MIC for against extended-spectrum beta-lactamase producing Escherichia coli isolate 208687 to MIC for extended-spectrum beta-lactamase producing Escherichia coli isolate 208687 in presence of BPL
Klebsiella pneumoniae [32] = assay: Antibacterial activity against KPC-2 producing Klebsiella pneumoniae isolate 209735 after 18 hrs in presence of BPL by CLSI broth microdilution method; conditions: isolate 209735, 18 h; outline: as §1
Pseudomonas aeruginosa [33] = assay: Selectivity index, ratio of MIC for against IMP-4 producing Pseudomonas aeruginosa isolate 209471 to MIC for against IMP-4 producing Pseudomonas aeruginosa isolate 209471 in presence of BPL
Pseudomonas aeruginosa [34] = assay: Antibacterial activity against IMP-4 producing Pseudomonas aeruginosa isolate 209471 after 18 hrs by CLSI broth microdilution method; conditions: isolate 209471, 18 h
Klebsiella pneumoniae [35] = assay: Antibacterial activity against KPC-2 producing Klebsiella pneumoniae isolate 209735 after 18 hrs by CLSI broth microdilution method; conditions: isolate 209735, 18 h
Escherichia coli [36] = assay: Selectivity index, ratio of MIC for against extended-spectrum beta-lactamase producing Escherichia coli isolate 106342 to MIC for extended-spectrum beta-lactamase producing Escherichia coli isolate 106342 in presence of BPL
Pseudomonas aeruginosa [37] = assay: Antibacterial activity against IMP-4 producing Pseudomonas aeruginosa isolate 207272 after 18 hrs in presence of BPL by CLSI broth microdilution method; conditions: isolate 207272, 18 h; outline: as §1
Escherichia coli [38] = assay: Selectivity index, ratio of MIC for against extended-spectrum beta-lactamase producing Escherichia coli isolate 212648 to MIC for extended-spectrum beta-lactamase producing Escherichia coli isolate 212648 in presence of BPL
Klebsiella pneumoniae [39] = assay: Antibacterial activity against KPC-2 producing Klebsiella pneumoniae isolate 212229 after 18 hrs by CLSI broth microdilution method; conditions: isolate 212229, 18 h
Pseudomonas aeruginosa [40] = assay: Selectivity index, ratio of MIC for against IMP-4 producing Pseudomonas aeruginosa isolate 207272 to MIC for against IMP-4 producing Pseudomonas aeruginosa isolate 207272 in presence of BPL
Pseudomonas aeruginosa [41] = assay: Antibacterial activity against IMP-4 producing Pseudomonas aeruginosa isolate 212886 after 18 hrs by CLSI broth microdilution method; conditions: isolate 212886, 18 h
Escherichia coli [42] = assay: Selectivity index, ratio of MIC for against extended-spectrum beta-lactamase producing Escherichia coli isolate 209285 to MIC for extended-spectrum beta-lactamase producing Escherichia coli isolate 209285 in presence of BPL
Klebsiella pneumoniae [43] = assay: Selectivity index, ratio of MIC for against KPC-2 producing Klebsiella pneumoniae isolate 209632 to MIC for against KPC-2 producing Klebsiella pneumoniae isolate 209632 in presence of BPL
Klebsiella pneumoniae [44] = assay: Selectivity index, ratio of MIC for against KPC-2 producing Klebsiella pneumoniae isolate 212229 to MIC for against KPC-2 producing Klebsiella pneumoniae isolate 212229 in presence of BPL
Klebsiella pneumoniae [45] = assay: Antibacterial activity against KPC-2 producing Klebsiella pneumoniae isolate 212423 after 18 hrs by CLSI broth microdilution method; conditions: isolate 212423, 18 h

Structure (SMILES): CC(C)C(O/N=C(\C(=O)N[C@@H]1C(=O)N(S(=O)(=O)O)[C@@H]1CO)c1csc(N)n1)c1cc(=O)c(O)cn1O (stereo not given in full)
- MIC (Escherichia coli [1]): 32 µg/mL
- MIC (Escherichia coli [2]): 64 µg/mL (≈ 117 µM)
- MIC (Escherichia coli [3]): 64 µg/mL
- Selectivity Index (Pseudomonas aeruginosa [4]): 1
- Selectivity Index (Escherichia coli [5]): 1 - 2
- MIC (Klebsiella pneumoniae [6]): 4 µg/mL
- Selectivity Index (Klebsiella pneumoniae [7]): 1
- Selectivity Index (Pseudomonas aeruginosa [8]): >4
- Selectivity Index (Klebsiella pneumoniae [9]): 1
- MIC (Escherichia coli [10]): 64 µg/mL (≈ 117 µM)
- MIC (Klebsiella pneumoniae [11]): 2 µg/mL
- MIC (Escherichia coli [12]): > 64 µg/mL
- MIC (Pseudomonas aeruginosa [13]): > 64 µg/mL
- MIC (Pseudomonas aeruginosa [14]): 16 µg/mL
- Selectivity Index (Pseudomonas aeruginosa [15]): 1 - 4
- MIC (Escherichia coli [16]): 64 µg/mL (≈ 117 µM)
- MIC (Pseudomonas aeruginosa [17]): > 64 µg/mL
- MIC (Escherichia coli [18]): 64 µg/mL (≈ 117 µM)
- MIC (Pseudomonas aeruginosa [19]): > 64 µg/mL
- MIC (Pseudomonas aeruginosa [20]): 64 µg/mL (≈ 117 µM)
- MIC (Escherichia coli [21]): 32 µg/mL
- Selectivity Index (Klebsiella pneumoniae [22]): 8
- MIC (Escherichia coli [23]): 64 µg/mL
- MIC (Escherichia coli [24]): > 64 µg/mL
- MIC (Klebsiella pneumoniae [25]): 2 µg/mL
- MIC (Klebsiella pneumoniae [26]): 8 µg/mL
- MIC (Klebsiella pneumoniae [27]): 8 µg/mL (≈ 14.6 µM)
- MIC (Pseudomonas aeruginosa [28]): > 64 µg/mL
- MIC (Klebsiella pneumoniae [29]): 16 µg/mL (≈ 29.3 µM)
- MIC (Pseudomonas aeruginosa [30]): 64 µg/mL
- Selectivity Index (Escherichia coli [31]): 2
- MIC (Klebsiella pneumoniae [32]): 16 µg/mL
- Selectivity Index (Pseudomonas aeruginosa [33]): 1 - 4
- MIC (Pseudomonas aeruginosa [34]): > 64 µg/mL
- MIC (Klebsiella pneumoniae [35]): 16 µg/mL (≈ 29.3 µM)
- Selectivity Index (Escherichia coli [36]): 1
- MIC (Pseudomonas aeruginosa [37]): > 64 µg/mL
- Selectivity Index (Escherichia coli [38]): 1
- MIC (Klebsiella pneumoniae [39]): 8 µg/mL (≈ 14.6 µM)
- Selectivity Index (Pseudomonas aeruginosa [40]): 1 - 4
- MIC (Pseudomonas aeruginosa [41]): > 64 µg/mL
- Selectivity Index (Escherichia coli [42]): 2
- Selectivity Index (Klebsiella pneumoniae [43]): 4
- Selectivity Index (Klebsiella pneumoniae [44]): 2
- MIC (Klebsiella pneumoniae [45]): 8 µg/mL (≈ 14.6 µM)
